Assay [1] in a line: The pKa value was measured at 17-O chemical shift changes due to protonation.
A short description of assay [2]: The pKa value was measured at 31-P chemical shift changes due to protonation.
The nature of assay [3]: The pKa value was measured at 15-N chemical shift changes due to protonation. Put shortly: (§1)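 Chemical shift recorded at 4 °C across a pH series. Sample pH was read in an ice-water bath (0-4 °C) before and after each NMR run and the two readings averaged, with no correction for deuterium or temperature. The meter was calibrated at 20 °C. pKa came from fitting single- or double-ionization titration equations to shift versus pH, with error estimated at about 0.05 pH units.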

A short description of assay [4]: The pKa value was measured at N15 chemical shift changes due to protonation. An outline of the steps:
as §1

SMILES strings stand for the structures.

With `CCOP(=O)(NP(=O)(OCC)OCC)OCC`, the pKa in assay [1] stood at 4.2; in assay [2] it was 3.8.

As for `NP(N)(=O)O`, the pKa in assay [3] and in assay [2] was 5.4 in each case.

`NP(=O)(O)O`: the figures for the pKa in assay [3] and in assay [2] were 2.8 and 3, respectively.

In the case of `c1c[nH]cn1`, the pKa in assay [4] is 7.

In the case of `N[C@@H](Cc1c[nH]cn1)C(=O)O`, the pKa in assay [4] amounted to 6.2.

For the molecule `O=P(O)(O)NP(=O)(O)O`, the pKa in assay [1] was found to be 10.4; in assay [2] it was 10.3.

On to `Nc1ncnc2c1ncn2[C@@H]1O[C@H](COP(=O)(O)OP(=O)(O)OP(=O)(O)O)[C@@H](O)[C@H]1O`, for which the pKa in assay [2] turned out to be 6.6.
